From ChEMBL document CHEMBL1777714, “Optimization of triazoles as novel and potent nonphlorizin SGLT2 inhibitors” (Bioorg Med Chem Lett, 2011)
≈ marks a conversion by molar mass, not a printed value.

Legend:
[1] = Solubility of the compound in phosphate buffered saline; type: physicochemical
Procedure, shortened: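 Solubility measured in PBS buffer, reported in µg/mL.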

[2] = Tmax in rat at 100 mg/kg, sc; type: ADME, organism-based; design: dose 100 mg/kg, route subcutaneous; details: in vivo
[3] = Cmax in rat at 100 mg/kg, sc; type: ADME, organism-based; design: dose 100 mg/kg, route subcutaneous; details: in vivo
Rattus norvegicus [4] = assay: AUC (0 to 24 hrs) in rat at 100 mg/kg, sc; type: ADME, organism-based, Plasma; design: time < 24 hr, dose 100 mg/kg, route subcutaneous; details: in vivo
[5] = Cmax in rat at 70 mg/kg, sc; type: ADME, organism-based; design: dose 70 mg/kg, route subcutaneous; details: in vivo
Rattus norvegicus [6] = assay: AUC (0 to 24 hrs) in rat at 70 mg/kg, sc; type: ADME, organism-based, Plasma; design: time < 24 hr, dose 70 mg/kg, route subcutaneous; details: in vivo
[7] = Tmax in rat at 70 mg/kg, sc; type: ADME, organism-based; design: dose 70 mg/kg, route subcutaneous; details: in vivo

Row | Structure (SMILES) | solubility [1] [µg/mL] | other results
1 | O=C1COc2c(Cl)cc(Cl)cc2N1Cc1nnc(CCc2ccc(Cl)cc2)n1CCC(F)(F)F | 1.6 (≈ 3 µM) | –
2 | CCCn1c(CN2C(=O)COc3c(C)cc(C)cc32)nnc1-c1ccc(Cl)cn1 | 1.1 (≈ 2.67 µM) | –
3 | CCCn1c(CN2C(=O)COc3c2cc(Cl)cc3[N+](=O)[O-])nnc1-c1ncccc1C | 80 (≈ 181 µM) | –
4 | CCCn1c(CN2C(=O)COc3c(C)cc(C)cc32)nnc1[C@@H]1CCc2ccccc2C1 | 23 (≈ 53.4 µM) | –

More lines, main results first:

Row | solubility [1] [µg/mL] | Structure (SMILES) | other results
5 | 2.2 (≈ 4.25 µM) | O=C1COc2c(cc(Cl)cc2[N+](=O)[O-])N1Cc1nnc(-c2ccc(Cl)cn2)n1CCC(F)(F)F | –
6 | 1 (≈ 2.16 µM) | CCCn1c(CN2C(=O)COc3c2cc(Cl)cc3[N+](=O)[O-])nnc1-c1ccc(Cl)cn1 | –
7 | 2 (≈ 4.52 µM) | CCCn1c(CN2C(=O)COc3c2cc(C)cc3[N+](=O)[O-])nnc1-c1ccc(Cl)cn1 | –
8 | 64 (≈ 170 µM) | CCCn1c(CN2C(=O)COc3c(C)cc(C)cc32)nnc1-c1ccccn1 | Tmax [2]: 8 h; Cmax [3]: 1050 nM; AUC (Rattus norvegicus [4]): 16.2 µM·h
9 | 19 (≈ 45.6 µM) | CCCn1c(CN2C(=O)COc3c(C)cc(C)cc32)nnc1[C@@H]1C[C@H]1c1ccccc1 | –
10 | 35 (≈ 84 µM) | CCCn1c(CN2C(=O)COc3c(C)cc(C)cc32)nnc1C1Cc2ccccc2C1 | Cmax [5]: 3.5 µM; AUC (Rattus norvegicus [6]): 61.6 µM·h; Tmax [7]: 24 h
